# SMARCA2 act – activators of SMARCA2 function. MG213 cells, MMTV-luciferase reporter, dexamethasone, overnight. activation, % at 9.1 µM. 370,000 tested, 1% active. AID 652017; in the data active = activation above about 7.8%;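 note: 0% = vehicle wells and 100% = reference activator wells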
# NR2E3 ag-1 – activates human photoreceptor nuclear receptor NR2E3. AID 2300. inhibition of corepressor binding, % at 4.78 µM. Q9Y5X4. 320,000 tested, 0.12% active. GST-NR2E3/biotin-RetCOR TR-FRET, 1536-well;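 active = percent inhibition above the cutoff of mean plus 3 SD of all tested compounds, set per screening campaign, cut at about 20% in these data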;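 note: 0% = DMSO wells and 100% = biotin wells as full block of FRET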
#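 System: GST-tagged NR2E3 plus biotinylated RetCOR corepressor; Amount: 1.35 nM GST-tagged NR2E3 final; Dosing: single nominal compound dose of 4.8 µM; Schedule: 5 h incubation at 4 °C; Technique: TR-FRET with europium anti-GST and streptavidin-D2, 340 nm excitation; Controls: biotin wells as high control, 0.6% DMSO wells as low control.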
# NR2E3 ag-2 – activates human NR2E3 receptor; inhibition of corepressor binding, % at 3.98 µM; 360,000 tested, 0.35% active; AID 602229; CHO-S Gal4-NCOR/VP16-NR2E3 two-hybrid, luciferase;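 active = inhibition above the mean of all tested compounds plus 3 SD, cut at about 70% in these data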;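 note: 0% = DMSO with NR2E3 transfected cells and 100% = cells lacking NR2E3 construct; higher means lower luciferase signal from less NR2E3 corepressor binding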
# GalR3 antagonist – antagonists of human GalR3 | inhibition, % at 3 µM | AID 651719 | 360,000 tested, 0.44% active | HEK293 GalR3-CNG cAMP membrane potential fluorescence; galR3 body fused to GalR1 C-terminus | O60755;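 active = inhibition above the screen-wide average plus 3 SD, cut at about 13% in these data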;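 note: forskolin and galanin both at EC90 stimulate the cells; cAMP rise reported by CNG channel membrane potential dye signal; 0% = forskolin plus galanin with DMSO and 100% = forskolin alone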
# Target sequence (O60755 1-299 limits assumed): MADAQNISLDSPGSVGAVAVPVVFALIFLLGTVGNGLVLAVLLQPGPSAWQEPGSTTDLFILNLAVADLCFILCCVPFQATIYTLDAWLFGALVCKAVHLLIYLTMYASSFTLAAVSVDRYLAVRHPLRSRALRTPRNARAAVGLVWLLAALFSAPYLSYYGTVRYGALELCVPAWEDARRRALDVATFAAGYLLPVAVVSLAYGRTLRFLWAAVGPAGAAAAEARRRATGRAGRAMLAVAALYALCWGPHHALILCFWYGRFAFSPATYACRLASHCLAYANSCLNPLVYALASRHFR
# COUP-TFII inh – blocks human COUP-TFII nuclear receptor; HEK293T NGFI-A luciferase reporter, luminescence; P24468; inhibition, % at 8.6 µM; 370,000 tested, 0.7% active;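 active = inhibition above a per-plate cutoff, mean inhibition of test wells between control levels plus 3 SD, cut at about 38% in these data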;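 note: cells cotransfected with COUP-TFII expression vector driving the NGFI-A reporter; 0% = median of COUP-TF2 test wells and 100% = reporter-only cells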
# SMARCA2 conf – confirmation of SMARCA2 (BRM) function activators | shares compounds with SMARCA2 act | MG213 cells, MMTV-luciferase with dexamethasone, luminescence, overnight; MG213 cells expressing E1A, Rb sequestered; DMSO wells 0%, reference activator 100% | activation, % at 9.1 µM | 3,500 tested, 30% active | AID 652260;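 active = activation above its plate's cutoff, the mean activation of tested wells plus 3 SD, cut at about 7.9% in these data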
# VP16 Luc act – activates GAL4-VP16 luciferase, flagging SMARCA2 activator hits | shares compounds with SMARCA2 act | HEK293 GAL4-VP16 pG5luc reporter, luciferase luminescence; scaled: DMSO wells 0%, SAHA wells 100% | activation, % at 9.1 µM | 3,500 tested, 41% active;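 active = activation above the solvent-only control well mean plus 3 SD, averaged across control plates, cut at about 5.2% in these data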
# Starred values were filed as active, the others as inactive; x = no result given. Sampled rows, rich in hits. Any-hit rate of the full collection: about 2.2%.
SMILES,SMARCA2 act,NR2E3 ag-1,NR2E3 ag-2,GalR3 antagonist,COUP-TFII inh,SMARCA2 conf,VP16 Luc act
O=C(NCC(c1ccccc1)c1ccccc1)[C@H](Cc1ccccc1)NC1(C(=O)NC2CCCCC2)CCOCC1,x,x,x,x,27,x,x
COc1ccc(-c2csc(-c3cccs3)n2)c(OC)c1,11*,-2,-151,-4,-54,12*,8.4*
COc1ccc(Br)c(C(=O)Nc2nc3ccccc3[nH]2)c1,8.8*,1,-63,-1,-23,7.8*,2
Cc1occc1C(=O)NNC(=S)Nc1ccccc1,9.3*,4,-79,-4,-13,5,6.8*
COc1cccc(N=c2oc3ccc(OC)cc3cc2-c2nc3ccccc3[nH]2)c1,8.3*,-1,-168,-6,-75,4,12*
Cc1ccc(C(=O)NNC(=O)Cc2cccs2)cc1,9.1*,3,-41,-10,-7,3,2
Cc1ccc(NC(=O)CSc2nnc(-c3cnccn3)n2Cc2ccco2)cc1,23*,-1,13,-5,15,-4,0
NS(=O)(=O)c1ccc(N=Nc2c(O)ccc3ccccc23)cc1,8.8*,0,7,-3,3,0,3
CC(=O)N1CCN(C2=NC(=O)N(c3ccc(Br)cc3)C(=O)C2)CC1,-4,x,x,x,7,x,x
O=c1c(C(c2ccc(F)cc2)c2c(O)nc3n(c2=O)CCS3)c(O)nc2n1CCS2,9.3*,-1,-19,-2,5,5,1
COc1ccc(S[C@]2(C(=O)NCCc3ccccc3)CC(=O)N[C@@H]2c2ccc(OC)cc2)cc1,-5,x,x,x,-1,x,x
COc1cccc(C(=O)NNC(=O)Cc2ccc(Cl)cc2)c1,1,2,-14,-6,0,x,x
Fc1ccccc1CNC(=S)NC1CCCCC1,-2,x,2,-3,-14,x,x
COc1ccc2c(c1)c1ccccc1n2C,8.9*,-1,-2,-4,-14,-2,2
O=C(CCC(=O)N1CCN(c2ccccc2F)CC1)c1ccc(F)cc1,-3,0,-30,-3,7,x,x
CCOCCOC(=O)c1[nH]c2c(c1C)C(=O)CC(c1ccccc1)C2 (stereo not drawn),2,1,23,3,-64,x,x
Cc1occc1C(=O)NNC(=O)C1CC1,9.5*,8,-24,2,-10,6,1
CCCCn1c(NC(=O)CC)c(C#N)c2nc3ccccc3nc21,2,-1,12,-3,5,x,x
Cc1ccnc(N(C(=O)c2cccs2)C(=O)c2cccs2)c1,11*,1,-107,-5,-54,8.3*,6.8*
COc1ccc(C2=Nn3c(nnc3-c3ccccc3Cl)SC2)cc1OC1CCOC1 (stereo not drawn),11*,x,-92,3,-4,18*,5
COc1ccc(-c2nc(-c3ccccn3)ncc2S(C)(=O)=O)cc1,0,4,-19,-3,-5,x,x
CC(=O)Nc1sc2c(c1-c1nc3ccccc3s1)CN(C(C)C)CC2,19*,x,-79,0,-34,7,-1
CCS(=O)(=O)c1ccc2c(c1)N(S(C)(=O)=O)CC(C(=O)NCCOC)O2 (stereo not drawn),12*,3,14,-2,11,-1,1
C=CS(=O)(=O)c1sc(Cl)c(N2CCOCC2)c1[N+](=O)[O-],11*,x,21,6,2,-8,4
Cc1cc(C)n(CC(=O)NNC(=O)COc2ccc(Cl)cc2Cl)n1,3,0,7,-7,-4,x,x
SMILES,SMARCA2 act,NR2E3 ag-1,NR2E3 ag-2,GalR3 antagonist,COUP-TFII inh,SMARCA2 conf,VP16 Luc act
Cc1nn(Cc2c(F)c(F)c(F)c(F)c2F)c(C)c1NC(=O)c1ccc(COc2ccc(Cl)cc2Cl)o1,-5,2,8,-4,18,x,x
CCOc1ccc(NC(=O)N2CCN(c3nc4ccccc4s3)CC2)cc1,-4,0,-3,-7,17,x,x
COC(=O)CNC(=O)CNC1(C(=O)NCCc2c[nH]c3ccccc23)CCCCC1,x,x,x,x,10,x,x
COc1cc2ncnc(NCc3ccccc3C)c2cc1OC,-1,2,-4,4,12,x,x
Cc1ccc(S(=O)(=O)c2c(C)c(C)c(C)[nH]c2=O)cc1,-1,0,5,-11,18,x,x
CCOc1cc2c(C)cc(=O)oc2cc1Cl,9.9*,-1,-3,-1,-10,-1,-2
CS(=O)(=O)c1ccc(C(=O)OCc2nnc(-c3ccccc3)o2)cc1[N+](=O)[O-],12*,x,2,0,-3,-13,9.0*
CC(=O)N/C(=N\c1nc(C)cc(C)n1)Nc1ccccc1Cl,8.3*,x,0,-8,13,4,1
COc1ccc(N2C(=O)CC(Cc3ccccc3)C2=O)cc1 (stereo not drawn),1,-2,11,-6,-4,x,x
C[C@@H]1CN([C@@H](C)COC(=O)C(C)(C)C)C(=O)c2cc(NC(=O)Nc3ccccc3)ccc2O[C@@H](C)CCCCO[C@H]1CN(C)S(=O)(=O)c1ccc(F)cc1,x,x,x,x,-4,x,x
Cc1ccc(-c2cc(C(=O)NN=Cc3cccc(Oc4ccccc4)c3)[nH]n2)cc1C,-3,x,x,x,-22,x,x
CN(C)CCNc1ccc(CO)c2oc3ccc(O)cc3c(=O)c12,11*,x,-11,-6,-30,13*,4
CCOc1ccc(NC(=O)CCNS(=O)(=O)c2ccc3c(c2)oc(=O)n3C)cc1,8.0*,3,-26,4,-6,-1,-1
COc1c2c(c3c(c1OC)c(=O)c1ccccc1n3C)OCO2,-2,x,-8,-3,-5,x,x
CCCN(CC1CC1)C(=S)NC(=O)c1ccccc1C,-3,x,-13,-1,15,x,x
Cc1ccc(C(=O)NC2=NCCS2)cc1,8.8*,-5,x,-6,-52,7,13*
C(=C\c1nc(N2CCCC2)c2ccccc2n1)/c1ccccc1,9.0*,0,-10,-6,2,15*,2
Cc1cc(C)c(C(=O)/C=C/C=C/c2ccccc2)c(=O)[nH]1,1,2,4,-1,-1,x,x
CC(COc1ccc(CC#N)cc1)CN1CCC(C(O)(c2ccccc2)c2ccccc2)CC1 (stereo not drawn),1,x,x,x,-7,x,x
CCOC(=O)CCCSc1nc(-c2ccc3c(c2)OCO3)cc(C(F)(F)F)c1C#N,8.7*,1,-29,-9,4,0,2
COc1ccc(N2C(=O)CSC23C(=O)Nc2ccccc23)cc1 (stereo not drawn),8.6*,0,-3,-4,10,-2,4
